Positions of bridges follow the written chain, without caps; N, C: chain ends. Non-standard residues stand in square brackets, D forms with d. Residues, ends and D or L forms follow the SMILES beside them. Nle = CCCC[C@H](N)C(=O)O
Assays:
[1] = molecular target: T1, Calcitonin receptor (Homo sapiens) (UniProt P30988)
T1 sequence (whole entry): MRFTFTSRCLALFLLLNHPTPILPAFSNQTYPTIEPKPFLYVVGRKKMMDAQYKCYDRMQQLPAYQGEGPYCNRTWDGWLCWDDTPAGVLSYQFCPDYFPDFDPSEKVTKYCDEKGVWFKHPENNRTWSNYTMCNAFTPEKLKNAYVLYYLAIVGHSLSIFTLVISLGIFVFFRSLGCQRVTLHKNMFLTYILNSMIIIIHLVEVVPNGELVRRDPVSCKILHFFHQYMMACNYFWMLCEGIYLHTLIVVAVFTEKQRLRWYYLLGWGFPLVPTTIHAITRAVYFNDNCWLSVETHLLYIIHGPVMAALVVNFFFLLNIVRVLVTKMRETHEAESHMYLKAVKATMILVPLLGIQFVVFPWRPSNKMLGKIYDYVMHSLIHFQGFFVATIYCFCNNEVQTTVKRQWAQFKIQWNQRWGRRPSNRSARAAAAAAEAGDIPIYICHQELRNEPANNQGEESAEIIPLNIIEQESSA

[2] = molecular target: T2, Calcitonin receptor (Rattus norvegicus) (UniProt P32214); assay: Affinity for calcitonin receptor of rat brain relative to [125I]-salmon calcitonin
T2 sequence (whole entry): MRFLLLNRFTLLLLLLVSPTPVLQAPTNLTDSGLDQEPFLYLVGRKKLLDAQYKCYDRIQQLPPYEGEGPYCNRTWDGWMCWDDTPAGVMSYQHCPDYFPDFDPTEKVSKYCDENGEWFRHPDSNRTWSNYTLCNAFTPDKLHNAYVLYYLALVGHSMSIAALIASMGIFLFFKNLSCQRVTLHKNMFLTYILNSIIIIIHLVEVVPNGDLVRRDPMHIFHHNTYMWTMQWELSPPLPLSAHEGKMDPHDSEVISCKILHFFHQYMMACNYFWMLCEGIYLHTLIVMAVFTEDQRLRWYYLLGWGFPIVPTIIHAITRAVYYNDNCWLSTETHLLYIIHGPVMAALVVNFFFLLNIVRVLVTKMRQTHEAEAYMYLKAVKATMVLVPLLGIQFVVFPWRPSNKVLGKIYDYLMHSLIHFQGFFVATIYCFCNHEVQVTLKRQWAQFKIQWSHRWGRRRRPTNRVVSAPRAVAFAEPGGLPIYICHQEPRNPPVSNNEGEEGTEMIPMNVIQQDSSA
Summary of the method: (§1)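 Male Sprague–Dawley rat (250–350 g) brain membranes (~0.63 mg protein/tube) were shaken on ice for 30 min with 10 pM final [125I-Tyr22]sCT and competitor in 50 mM Tris-HCl pH 7.4 with 34 μM bacitracin. Tubes were centrifuged and the pellets washed, SDS-solubilized and scintillation counted. Nonspecific binding was taken with 1 μM sCT. IC50 came from probit analysis, and relative affinity set sCT = 100%.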

Calcitonin receptor [3] = molecular target: T3, Calcitonin receptor (Rattus norvegicus, UniProt P32214); assay: Displacement of [125I]-salmon calcitonin (sCT) from calcitonin receptor of rat brain
T3 sequence (P32214 whole entry): T2 sequence (whole entry)
Summary of the method: as §1

Calcitonin receptor [4] = molecular target: T4, Calcitonin receptor (Homo sapiens, UniProt P30988); assay: Inhibition of [125I]-salmon calcitonin (sCT) binding to human calcitonin receptor I1 expressed in HEK293 cells; format: cell-based; details: hek293
T4 sequence (P30988 whole entry): T1 sequence (whole entry)

| Structure (SMILES) | ED50 [1] [nM] | Relative affinity [2] | IC50 (Calcitonin receptor [3]) [nM] | Ki (Calcitonin receptor [4]) [nM] |
| --- | --- | --- | --- | --- |
| CC(C)C[C@H](NC(=O)[C@H](CCCCN)NC(=O)CNC(=O)[C@H](CC(C)C)NC(=O)[C@@H](NC(=O)[C@H](CS)NC(=O)[C@@H](NC(=O)[C@H](CO)NC(=O)[C@H](CC(C)C)NC(=O)[C@H](CC(N)=O)NC(=O)[C@H](CO)NC(=O)[C@@H](N)CS)[C@@H](C)O)C(C)C)C(=O)N[C@@H](CO)C(=O)N[C@@H](CCC(N)=O)C(=O)N[C@@H](CCC(=O)O)C(=O)N[C@@H](CC(C)C)C(=O)N[C@H]1CC(=O)NCCC[C@@H](C(=O)N[C@@H](Cc2ccc(O)cc2)C(=O)N2CCC[C@@H]2C(=O)N[C@@H](CCCN=C(N)N)C(=O)N[C@H](C(=O)N[C@@H](CC(N)=O)C(=O)N[C@H](C(=O)NCC(=O)N[C@@H](CO)C(=O)NCC(=O)N[C@H](C(=O)N2CCC[C@@H]2C(N)=O)[C@@H](C)O)[C@@H](C)O)[C@@H](C)O)NC(=O)[C@H](CCC(N)=O)NC(=O)[C@H](CC(C)C)NC(=O)[C@H](CCCCN)NC1=O | 0.091 | 120 | – | – |
| CC[C@H](C)[C@H](NC(=O)[C@H](C)NC(=O)[C@@H](NC(=O)[C@H](CCC(N)=O)NC(=O)[C@H]1CCCN1C(=O)[C@H](Cc1ccccc1)NC(=O)[C@@H](NC(Cc1c[nH]cn1)C(=O)N[C@@H](Cc1ccccc1)C(=O)[C@H](CCCCN)NC(=O)[C@H](CC(N)=O)NC(=O)[C@H](Cc1ccccc1)NC(=O)[C@H](CC(=O)O)NC(=O)[C@H](CCC(N)=O)NC(=O)[C@@H](NC(=O)[C@H](Cc1ccc(O)cc1)NC(=O)[C@@H](NC(=O)CNC(=O)[C@H](CC(C)C)NC(=O)[C@H](CCSC)NC(=O)[C@H](CS)NC(=O)[C@@H](NC(=O)[C@H](CO)NC(=O)[C@H](CC(C)C)NC(=O)[C@H](CC(N)=O)NC(=O)CNC(=O)[C@@H](N)CS)[C@@H](C)O)[C@@H](C)O)[C@@H](C)O)[C@@H](C)O)[C@@H](C)O)C(=O)NCC(=O)N[C@H](C(=O)NCC(=O)N[C@@H](C)C(=O)N1CCC[C@@H]1C(N)=O)C(C)C (some centres undefined) | 0.6 | 0.015 | – | – |
| CC[C@H](C)[C@H](NC(=O)[C@H](C)NC(=O)[C@@H](NC(=O)[C@H](CCC(N)=O)NC(=O)[C@@H]1CCCN1C(=O)[C@H](Cc1ccccc1)NC(=O)[C@@H](NC(=O)[C@H](Cc1cnc[nH]1)NC(=O)CNC(=O)[C@@H]1CCCN1C(=O)[C@H](CC(N)=O)NC(=O)[C@H](Cc1ccccc1)NC(=O)[C@H](CC(=O)O)NC(=O)[C@H](CCC(N)=O)NC(=O)[C@@H](NC(=O)[C@H](Cc1ccc(O)cc1)NC(=O)[C@@H](NC(=O)CNC(=O)[C@H](CC(C)C)NC(=O)[C@H](CCSC)NC(=O)[C@@H]1CSSC[C@H](N)C(=O)NCC(=O)N[C@@H](CC(N)=O)C(=O)N[C@@H](CC(C)C)C(=O)N[C@@H](CO)C(=O)N[C@@H]([C@@H](C)O)C(=O)N1)[C@@H](C)O)[C@@H](C)O)[C@@H](C)O)[C@@H](C)O)C(=O)NCC(=O)N[C@H](C(=O)NCC(=O)N[C@@H](C)C(=O)N1CCC[C@H]1C(N)=O)C(C)C (H-CGNLSTCMLGTYTQDFNPGHTFPQTAIGVGAP-NH2; disulfide 1-7) | – | – | > 5000 | > 2500 |
| CCCC[C@H](NC(=O)[C@H](Cc1c[nH]cn1)NC(=O)[C@H](CC(C)C)NC(=O)[C@H](CCCCN)NC(=O)[C@H](CC(N)=O)NC(=O)[C@H](CC(C)C)NC(=O)[C@H](CCC(=O)O)NC(=O)[C@H](CCC(N)=O)NC(=O)[C@H](CO)NC(=O)[C@H](CC(C)C)NC(=O)[C@H](CCCCN)NC(=O)CNC(=O)[C@H](CC(C)C)NC(=O)[C@@H](NC(=O)[C@@H]1CSSC[C@H](N)C(=O)N[C@@H](CO)C(=O)N[C@@H](CC(N)=O)C(=O)N[C@@H](CC(C)C)C(=O)N[C@@H](CO)C(=O)N[C@@H]([C@@H](C)O)C(=O)N1)C(C)C)C(=O)N[C@@H](Cc1ccc(O)cc1)C(=O)N1CCC[C@H]1C(=O)N[C@@H](CCCN=C(N)N)C(=O)N[C@H](C(=O)N[C@@H](CC(N)=O)C(=O)N[C@H](C(=O)NCC(=O)N[C@@H](CO)C(=O)NCC(=O)N[C@H](C(=O)N1CCC[C@H]1C(N)=O)[C@@H](C)O)[C@@H](C)O)[C@@H](C)O (H-CSNLSTCVLGKLSQELNKLH[Nle]YPRTNTGSGTP-NH2; disulfide 1-7) | – | – | 0.408 | 0.069 |

Results, then the compound that gave them:

| ED50 [1] [nM] | Relative affinity [2] | IC50 (Calcitonin receptor [3]) [nM] | Ki (Calcitonin receptor [4]) [nM] | Structure (SMILES) |
| --- | --- | --- | --- | --- |
| – | – | 0.326 | 0.023 | CC(C)C[C@H](NC(=O)[C@H](CCCCN)NC(=O)CNC(=O)[C@H](CC(C)C)NC(=O)[C@@H](NC(=O)[C@H](CS)NC(=O)[C@@H](NC(=O)[C@H](CO)NC(=O)[C@H](CC(C)C)NC(=O)[C@H](CC(N)=O)NC(=O)[C@H](CO)NC(=O)[C@@H](N)CS)[C@@H](C)O)C(C)C)C(=O)N[C@@H](CO)C(=O)N[C@@H](CCC(N)=O)C(=O)N[C@@H](CCC(=O)O)C(=O)N[C@@H](CC(C)C)C(=O)N[C@H]1CC(=O)NCCC[C@@H](C(=O)N[C@@H](Cc2ccc(O)cc2)C(=O)N2CCC[C@H]2C(=O)N[C@@H](CCCN=C(N)N)C(=O)N[C@H](C(=O)N[C@@H](CC(N)=O)C(=O)N[C@H](C(=O)NCC(=O)N[C@@H](CO)C(=O)NCC(=O)N[C@H](C(=O)N2CCC[C@H]2C(N)=O)[C@@H](C)O)[C@@H](C)O)[C@@H](C)O)NC(=O)[C@H](CCC(N)=O)NC(=O)[C@H](CC(C)C)NC(=O)[C@H](CCCCN)NC1=O |
| – | – | 60 | 195 | CC[C@H](C)[C@H](NC(=O)[C@H](C)NC(=O)[C@@H](NC(=O)[C@H](CCC(N)=O)NC(=O)[C@@H]1CCCN1C(=O)[C@H](Cc1ccccc1)NC(=O)[C@@H]1CCCCNC(=O)C[C@H](NC(=O)[C@H](Cc2ccccc2)NC(=O)[C@H](CC(=O)O)NC(=O)[C@H](CCC(N)=O)NC(=O)[C@@H](NC(=O)[C@H](Cc2ccc(O)cc2)NC(=O)[C@@H](NC(=O)CNC(=O)[C@H](CC(C)C)NC(=O)[C@H](CCSC)NC(=O)[C@@H]2CSSC[C@H](N)C(=O)NCC(=O)N[C@@H](CC(N)=O)C(=O)N[C@@H](CC(C)C)C(=O)N[C@@H](CO)C(=O)N[C@@H]([C@@H](C)O)C(=O)N2)[C@@H](C)O)[C@@H](C)O)C(=O)N[C@@H](CCCCN)C(=O)N[C@@H](Cc2ccccc2)C(=O)N[C@@H](Cc2cnc[nH]2)C(=O)N1)[C@@H](C)O)C(=O)NCC(=O)N[C@H](C(=O)NCC(=O)N[C@@H](C)C(=O)N1CCC[C@H]1C(N)=O)C(C)C (H-CGNLSTCMLGTYTQDFDKFHKFPQTAIGVGAP-NH2; disulfide 1-7; lactam 17-21) |
| – | – | 1910 | 1230 | CC[C@H](C)[C@H](NC(=O)[C@H](C)NC(=O)[C@@H](NC(=O)[C@H](CCC(N)=O)NC(=O)[C@@H]1CCCN1C(=O)[C@H](Cc1ccccc1)NC(=O)[C@@H](NC(=O)[C@H](Cc1cnc[nH]1)NC(=O)[C@H](Cc1ccccc1)NC(=O)[C@@H]1CCCN1C(=O)[C@H](CC(N)=O)NC(=O)[C@H](Cc1ccccc1)NC(=O)[C@H](CC(=O)O)NC(=O)[C@H](CCC(N)=O)NC(=O)[C@@H](NC(=O)[C@H](Cc1ccc(O)cc1)NC(=O)[C@@H](NC(=O)CNC(=O)[C@H](CC(C)C)NC(=O)[C@H](CCSC)NC(=O)[C@@H]1CSSC[C@H](N)C(=O)NCC(=O)N[C@@H](CC(N)=O)C(=O)N[C@@H](CC(C)C)C(=O)N[C@@H](CO)C(=O)N[C@@H]([C@@H](C)O)C(=O)N1)[C@@H](C)O)[C@@H](C)O)[C@@H](C)O)[C@@H](C)O)C(=O)NCC(=O)N[C@H](C(=O)NCC(=O)N[C@@H](C)C(=O)N1CCC[C@H]1C(N)=O)C(C)C (H-CGNLSTCMLGTYTQDFNPFHTFPQTAIGVGAP-NH2; disulfide 1-7) |
